According to ChEMBL document CHEMBL5247673, “Discovery of Small Molecules Targeting the Frameshifting Element RNA in SARS-CoV-2 Viral Genome” (ACS Med Chem Lett, 2023):
Activity calls are given as the source filed them. The calls are words filed in the database; no cut-off is given here.

What was measured:
[1] = test system: Severe acute respiratory syndrome coronavirus 2; experiment: Binding affinity to 5'-CY5-labelled SARS-CoV-2 frameshift element RNA by MST analysis
Method in brief: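 Single-concentration MST screen against 5′-Cy5-labelled FSE RNA at 100 μM compound. A hit required an MST shift greater than 3SD of the DMSO signal, with the lead compound as positive control.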

[2] = test system: Severe acute respiratory syndrome coronavirus 2; experiment: Binding affinity to 5'-CY5-labelled SARS-CoV-2 frameshift element RNA by SPR analysis
Method in brief: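 Single-concentration SPR at 100 μM compound over immobilized FSE RNA, with the lead compound as positive control.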

Reticulocyte [3] = experiment: Binding affinity to wild-type SARS-CoV-2 frameshift element RNA pseudoknot sequence transfected with Renilla/Firefly luciferase in rabbit reticulocyte lysate assessed as frameshifting by measuring ratio of renilla/firefly luminescence by dual-luciferase reporter assay; type: subcellular; conditions: Severe acute respiratory syndrome coronavirus 2
Method in brief: (§1)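 In vitro frameshifting reporter with the SARS-CoV-2 or RSV pseudoknot placed between Renilla (0 frame) and firefly (−1 frame) luciferases. Frameshifting was the luminescence ratio. Frameshifting and translation were normalized to WT plus DMSO. Controls were a 5′ stop codon, a 3′ stop codon and a same-frame construct. Data are mean ± SD, n = 3.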

Reticulocyte [4] = experiment: Binding affinity to wild-type SARS-CoV-2 frameshift element RNA pseudoknot sequence transfected with Renilla/Firefly luciferase in rabbit reticulocyte lysate assessed as translation by measuring ratio of renilla luminescence by dual-luciferase reporter assay; type: subcellular; conditions: Severe acute respiratory syndrome coronavirus 2; method in brief: as §1
Reticulocyte [5] = experiment: Binding affinity to wild-type Rous sarcoma virus frameshift element RNA pseudoknot sequence transfected with Renilla/Firefly luciferase in rabbit reticulocyte lysate assessed as frameshifting by measuring ratio of renilla/firefly luminescence by dual-luciferase reporter assay; type: subcellular; method in brief: as §1
[6] = test system: Severe acute respiratory syndrome coronavirus 2; experiment: Binding affinity to SARS-CoV-2 frameshift element RNA assessed as thermal stability by measuring change in melting temperature of RNA by circular dichroism analysis
Method in brief: (§2)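 FSE RNA thermal melt with compound at 150 or 500 μM. Tm was taken from first-derivative melting curves and reported as ΔTm.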

Reticulocyte [7] = experiment: Binding affinity to wild-type Rous sarcoma virus frameshift element RNA pseudoknot sequence transfected with Renilla/Firefly luciferase in rabbit reticulocyte lysate assessed as translation by measuring ratio of renilla luminescence by dual-luciferase reporter assay; type: subcellular; method in brief: as §1
[8] = test system: Severe acute respiratory syndrome coronavirus 2; experiment: Binding affinity to SARS-CoV-2 frameshift element RNA at 150 uM by water ligand observed gradient spectroscopic analysis
Method in brief: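 WaterLOGSY NMR of 150 μM compound, alone and with 5 μM unlabelled FSE RNA. N-methyl-L-valine served as internal non-binding control, and a phase inversion of ligand peaks was read as binding.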

[9] = test system: Severe acute respiratory syndrome coronavirus 2; experiment: Binding affinity to 5'-CY5-labelled SARS-CoV-2 frameshift element RNA at 50 uM by MST analysis
[10] = Cytotoxicity against human MCF7 cells assessed as cell viability at 50 uM measured after 48 hrs by Cell-titer Glo luminescent assay relative to control; type: toxicity, cell-based; conditions: read-out: Activity
Method in brief: (§3)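 MCF-7 cell viability after 48 h compound exposure.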

[11] = Binding affinity to 5'-biotin-labelled SARS-CoV-2 frameshift element RNA assessed as dissociation constant by SPR analysis; set-up: species or system Severe acute respiratory syndrome coronavirus 2
Method in brief: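 5′-Biotin FSE RNA was captured on a streptavidin-coated SPR surface. Compound was injected at 15.6–1000 μM, and KD came from steady-state fitting to a 1:1 Langmuir model. Stoichiometry was estimated from Rmax and the molecular ratio.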

[12] = Binding affinity to 5'-CY5-labelled SARS-CoV-2 frameshift element RNA assessed as dissociation constant by MST analysis; set-up: species or system Severe acute respiratory syndrome coronavirus 2
Method in brief: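 MST titration of the compound (4.9–500 μM) into 5′-Cy5-labelled FSE RNA. KD was fitted from T-jump values.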

MCF7 [13] = experiment: Inhibition of programmed -1 ribosomal frameshifting in human MCF7 cells harboring pCherryGFP-Inframe-noFSE plasmid assessed as inhibition of GFP expression incubated for 30 mins by fluorescence microscopic analysis; type: functional, cell-based
Method in brief: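 MCF-7 cells were treated with compound at various concentrations and transfected with an mCherry–FSE–GFP reporter: WT, a stop-codon negative control, or an in-frame no-FSE plasmid. GFP expression was the read-out, compared with a DMSO (0 μM) control. Data are mean ± SD of three independent experiments.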

[14] = test system: Severe acute respiratory syndrome coronavirus 2; experiment: Binding affinity to 5'-Cy5-labelled SARS-CoV-2 frameshift element RNA at 10 uM by microarray-based fluorescence analysis
[15] = test system: Severe acute respiratory syndrome coronavirus 2; experiment: Binding affinity to SARS-CoV-2 frameshift element RNA assessed as thermal stability by measuring change in melting temperature of RNA at 150 uM by circular dichroism analysis; method in brief: as §2
[16] = test system: Severe acute respiratory syndrome coronavirus 2; experiment: Binding affinity to SARS-CoV-2 frameshift element RNA assessed as thermal stability by measuring change in melting temperature of RNA at 500 uM by circular dichroism analysis; method in brief: as §2
Reticulocyte [17] = experiment: Binding affinity to wild-type Rous sarcoma virus frameshift element RNA pseudoknot sequence transfected with Renilla/Firefly luciferase in rabbit reticulocyte lysate assessed as reduction in frameshifting by dual-luciferase reporter assay relative to control; type: subcellular; set-up: scale not given: the % may be the effect or the level left; method in brief: as §1
Reticulocyte [18] = experiment: Binding affinity to wild-type Rous sarcoma virus frameshift element RNA pseudoknot sequence transfected with Renilla/Firefly luciferase in rabbit reticulocyte lysate assessed as inhibition of translation by dual-luciferase reporter assay relative to control; type: subcellular; conditions: concentration not given here; method in brief: as §1
MCF7 [19] = experiment: Cytotoxicity against human MCF7 cells assessed as reduction in cell viability upto 100 uM measured after 48 hrs by Cell-titer Glo luminescent assay; type: toxicity, cell-based; conditions: mcf7, 48 h; method in brief: as §3
Reticulocyte [20] = experiment: Binding affinity to wild-type SARS-CoV-2 frameshift element RNA pseudoknot sequence transfected with Renilla/Firefly luciferase in rabbit reticulocyte lysate assessed as reduction in frameshifting by dual-luciferase reporter assay relative to control; type: subcellular; set-up: scale not given: the % may be the effect or the level left; conditions: Severe acute respiratory syndrome coronavirus 2; method in brief: as §1

SMILES | Activity [1] | Activity [2] | also measured
FC(F)(F)c1ccc(-c2nc(NCCN3CCOCC3)c3ccccc3n2)cc1 | inactive | Active | 
COc1ccccc1-c1nc(NCCN2CCOCC2)c2ccccc2n1 | inactive | Active | 
COc1ccc(-c2nc(NCCN3CCOCC3)c3c(OC)cccc3n2)cc1 | inactive | Active | 
COc1ccc(-c2nc(N3CC(N4CCOCC4)C3)c3ccccc3n2)cc1 | inactive | Active | 
COc1ccc(-c2nc(NCCN3CCOCC3)c3cc(C(F)(F)F)ccc3n2)cc1 | Active | inactive | 
COc1ccc(-c2nc(NCCN3CCOCC3)c3cc([N+](=O)[O-])ccc3n2)cc1 | inactive | inactive | 
COc1ccc(F)cc1COc1ccc(-c2nc(NCCN3CCOCC3)c3ccccc3n2)cc1 | inactive | inactive | 
CC#CCOc1ccc(-c2nc(NCCN3CCOCC3)c3ccccc3n2)cc1 | inactive | inactive | 
COc1ccc(-c2nc(NCCN3CCOCC3)c3ccc(-c4cn[nH]c4)cc3n2)cc1 | Active | Active | 
COc1ccc(-c2nc(NCCS(=O)(=O)N3CCOCC3)c3ccccc3n2)cc1 | inactive | Active | 
O=[N+]([O-])c1ccc(-c2nc(NCCN3CCOCC3)c3ccccc3n2)cc1 | inactive | inactive | 
CCN(CCN1CCOCC1)c1nc(-c2ccc(OC)cc2)nc2ccccc12 | inactive | Active | 
COc1ccc(-c2nc(NCCN3CCOCC3)c3cc(-c4ccc(N5CCOCC5)c(C)c4)ccc3n2)cc1 | inactive | Active | 
COc1ccc(-c2nc(NCCN3CCOCC3)c3cccc(OC)c3n2)cc1 | inactive | Active | 
COc1cccc(-c2nc(NCCN3CCOCC3)c3ccccc3n2)c1 | inactive | inactive | 
CCOC(=O)c1ccccc1NC(=O)N1CCCN(Cc2csc(C)n2)CC1 | Active |  | Ratio (Reticulocyte [3]): 1.02; Ratio (Reticulocyte [4]): 1.01; Ratio (Reticulocyte [5]): 1.13; ΔTm [6]: 2.2 °C; Ratio (Reticulocyte [7]): 0.96
CCOC(=O)c1cccc(Nc2nc(-c3cccnc3)nc3ccccc23)c1 |  |  | Activity [8]: inactive; Activity [9]: inactive
COc1ccc(-c2nc(NCCCN3CCC(N4CCCCC4)CC3)c3ccccc3n2)cc1 |  |  | Activity [8]: inactive; Activity [9]: inactive
COc1ccc(-c2nc(NCCN3CCOCC3)c3ccc(C(F)(F)F)cc3n2)cc1 | Active | inactive | 
COc1ccc(-c2nc(NCCN3CCOCC3)c3ccc([N+](=O)[O-])cc3n2)cc1 | inactive | inactive | 
COc1ccc(-c2nc(NCCN3CCOCC3)c3cc(OC)ccc3n2)cc1 | Active | Active | Ratio (Reticulocyte [3]): 0.98; Ratio (Reticulocyte [4]): 0.98; Ratio (Reticulocyte [5]): 1.13; viability at 48 h, 50 µM [10]: 95.6%; Kd [11]: 60 µM; Ratio (Reticulocyte [7]): 0.82
COc1ccc(-c2nc(NCCN3CCOCC3)c3ccccc3n2)cc1 | Active | Active | Activity [8]: Active; Kd [12]: 139 µM; Ratio (Reticulocyte [3]): 0.99; Ratio (Reticulocyte [4]): 1.35; inhibition (MCF7 [13]): inactive; Ratio (Reticulocyte [5]): 1.21; viability at 48 h, 50 µM [10]: 91.6%; Kd [11]: 147 µM; Activity [14]: Active; ΔTm [15]: -2.5 °C; ΔTm [16]: -4.5 °C; Ratio (Reticulocyte [7]): 0.77
COc1ccc(-c2nc(NCCN3CCOCC3)c3cc(-c4cn[nH]c4)ccc3n2)cc1 | inactive | Active | 
COc1ccc(-c2nc(NCCN3CCOCC3)c3ccc(-c4ccc(S(N)(=O)=O)cc4)cc3n2)cc1 | inactive | inactive | 
COc1ccc(-c2nc(NCCN3CCOCC3)c3cc(-c4ccc(S(N)(=O)=O)cc4)ccc3n2)cc1 | inactive | Active | 
COc1ccc(-c2nc(NCCN3CCOCC3)c3ccc(OC)cc3n2)cc1 | Active | Active | 
COc1ccc(-c2nc(NCCN3CCN(C)CC3)c3ccccc3n2)cc1 | Active | Active | 
CCNCC1CCN(c2c(F)cc3c(=O)c(C(=O)O)cn(CC)c3c2F)C1 (stereo not drawn) [MERAFLOXACIN] | Active |  | Activity (Reticulocyte [17]): 41%; Ratio (Reticulocyte [3]): 0.21; inhibition (Reticulocyte [18]): 30%; Activity (MCF7 [19]): Non-Toxic; Ratio (Reticulocyte [4]): 0.9; Ratio (Reticulocyte [5]): 0.59; Activity (Reticulocyte [20]): 79%; ΔTm [6]: -3.7 °C; Ratio (Reticulocyte [7]): 0.7
COc1ccc(-c2nc(NCCN3CCOCC3)c3cc(OC)c(OC)cc3n2)cc1 | Active | Active | 
